Data: ChEMBL document CHEMBL4732101, “Novel quinolone-based potent and selective HDAC6 inhibitors: Synthesis, molecular modeling studies and biological investigation” (Eur J Med Chem, 2021)
Activity calls are given as the source filed them. The rule behind the calls is not given here.

Experiments:
HCT-116 [1] = test: Cytotoxicity against human HCT-116 cells assessed as reduction in cell viability measured after 24 hrs by MTT assay; assay type: functional, cell-based; settings: HCT-116, 24 h
Method in brief: (§1)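 HCT-116 cells grown in DMEM with 10% FBS, 2 mM L-glutamine and antibiotics. 2.5×10^4 cells/well treated in triplicate at 50, 25, 10, 5 and 1 µM for 12, 24 or 48 h. Then MTT 0.5 mg/ml for 3 h, supernatant removed, formazan dissolved in isopropanol, absorbance read at 570 nm. IC50 derived from the concentration series.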

HCT-116 [2] = test: Cytotoxicity against human HCT-116 cells assessed as reduction in cell viability measured after 48 hrs by MTT assay; assay type: functional, cell-based; settings: HCT-116, 48 h; method in brief: as §1
U-937 [3] = test: Cytotoxicity against human U-937 cells assessed as reduction in cell viability measured after 48 hrs by MTT assay; assay type: functional, cell-based; settings: U-937, 48 h
Method in brief: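 U937 cells grown in RPMI-1640 with 10% FBS, 2 mM L-glutamine and penicillin-streptomycin. 2.5×10^4 cells/well treated in triplicate at 50, 25, 10, 5 and 1 µM for 12, 24 or 48 h. MTT 0.5 mg/ml added for 3 h, plate centrifuged 5 min at 1200 rpm, crystals dissolved in isopropanol, A570 read. IC50 derived from the concentration series.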

HCT-116 [4] = test: Cytotoxicity against human HCT-116 cells assessed as cell viability measured after 48 hrs by MTT assay relative to control; assay type: functional; method in brief: as §1
HCT-116 [5] = test: Induction of apoptosis in human HCT-116 cells assessed as increase in PARP cleavage at 10 uM measured after 24 hrs by Western blot analysis; assay type: functional, cell-based
Method in brief: (§2)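 HCT-116 or U937 cells treated at 10 µM for 12 and 24 h. […] Western blot used 40 µg total protein or 5 µg acid-extracted histone. Blots probed for cleaved PARP, acetylated tubulin, H3K9/14ac and Hsp90(AcLys294), normalized to GAPDH or H4. Compared with control cells by one-way ANOVA and Dunnett's test.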

U-937 [6] = test: Induction of apoptosis in human U-937 cells assessed as increase in PARP cleavage at 10 uM measured after 24 hrs by Western blot analysis; assay type: functional, cell-based; method in brief: as §2
[7] = target: T1, Protein deacetylase HDAC6 (Homo sapiens) (UniProt Q9UBN7); test: Inhibition of HDAC6 in human HCT-116 cells assessed as increase in alpha-tubulin acetylation at 10 uM measured after 12 to 24 hrs by Western blot analysis relative to control; assay type: cell-based; settings: time 12-24 hrs; method in brief: as §2
T1 sequence (whole entry): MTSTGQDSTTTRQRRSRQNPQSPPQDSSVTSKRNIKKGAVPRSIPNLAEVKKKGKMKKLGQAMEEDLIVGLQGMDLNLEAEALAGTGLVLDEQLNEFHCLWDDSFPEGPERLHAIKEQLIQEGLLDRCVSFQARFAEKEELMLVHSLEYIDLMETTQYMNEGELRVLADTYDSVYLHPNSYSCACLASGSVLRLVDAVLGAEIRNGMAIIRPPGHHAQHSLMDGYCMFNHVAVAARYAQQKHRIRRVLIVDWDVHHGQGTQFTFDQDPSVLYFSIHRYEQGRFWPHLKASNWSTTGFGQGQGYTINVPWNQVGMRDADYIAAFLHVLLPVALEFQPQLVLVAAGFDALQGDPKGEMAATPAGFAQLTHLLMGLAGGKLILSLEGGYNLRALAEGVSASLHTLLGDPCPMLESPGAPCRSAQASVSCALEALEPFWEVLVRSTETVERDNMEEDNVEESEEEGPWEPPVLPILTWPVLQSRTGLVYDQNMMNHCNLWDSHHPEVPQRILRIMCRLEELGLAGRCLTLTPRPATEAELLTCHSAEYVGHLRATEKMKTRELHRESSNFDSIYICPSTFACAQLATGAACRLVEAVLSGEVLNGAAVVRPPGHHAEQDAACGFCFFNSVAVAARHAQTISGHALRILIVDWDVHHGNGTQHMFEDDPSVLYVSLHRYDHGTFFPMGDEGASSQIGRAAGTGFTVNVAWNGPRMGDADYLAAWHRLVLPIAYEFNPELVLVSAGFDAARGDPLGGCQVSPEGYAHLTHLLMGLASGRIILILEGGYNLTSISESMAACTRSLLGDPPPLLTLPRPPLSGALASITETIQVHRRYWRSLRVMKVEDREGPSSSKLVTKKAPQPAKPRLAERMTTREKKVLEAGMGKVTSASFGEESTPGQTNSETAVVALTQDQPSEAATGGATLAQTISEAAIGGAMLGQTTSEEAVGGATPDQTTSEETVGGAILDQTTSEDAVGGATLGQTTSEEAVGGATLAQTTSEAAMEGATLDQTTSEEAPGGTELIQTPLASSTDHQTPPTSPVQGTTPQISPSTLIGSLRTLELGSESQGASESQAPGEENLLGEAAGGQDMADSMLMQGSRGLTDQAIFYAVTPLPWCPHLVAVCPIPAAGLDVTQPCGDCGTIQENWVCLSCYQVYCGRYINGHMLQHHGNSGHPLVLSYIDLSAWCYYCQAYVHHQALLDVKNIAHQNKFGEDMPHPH

[8] = target: T1, Protein deacetylase HDAC6 (Homo sapiens); test: Inhibition of HDAC6 in human HCT-116 cells assessed as increase in Hsp90(AcLys294) acetylation at 10 uM measured after 12 to 24 hrs by Western blot analysis; assay type: cell-based; settings: time 12-24 hrs; method in brief: as §2
[9] = Stability of compound in pH 3 buffer assessed as parent compound remaining at 250 uM measured after 24 hrs by HPLC/UV/DAD method; assay type: physicochemical; settings: read-out: Stabilty
Method in brief: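 10 mM DMSO stock diluted to 250 µM (2.5% DMSO) in 50 mM acetic acid, pH 3.0, and shaken 24 h at 25 °C. For solubility, samples filtered, diluted 1:2, quantified by HPLC-UV at 254 nm against a standard. For stability, percent remaining taken as the 24 h peak area over the T0 peak area. Triplicate analyses averaged.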

[10] = Mutagenicity in Salmonella typhimurium TA98 at 5 to 230 uM measured after 90 mins in presence of rat liver S9 fraction by Ames test; assay type: toxicity, subcellular; settings: salmonella enterica subsp. enterica serovar typhimurium, s9, 1.5 h, dose 5-230 µM
[11] = Mutagenicity in Salmonella typhimurium TA100 at 5 to 230 uM measured after 90 mins in presence of rat liver S9 fraction by Ames test; assay type: toxicity, subcellular; settings: salmonella enterica subsp. enterica serovar typhimurium, s9, 1.5 h, dose 5-230 µM
[12] = Mutagenicity in Salmonella typhimurium TA98 at 5 to 230 uM measured after 90 mins in absence of rat liver S9 fraction by Ames test; assay type: toxicity; settings: salmonella enterica subsp. enterica serovar typhimurium, 1.5 h, dose 5-230 µM
[13] = Mutagenicity in Salmonella typhimurium TA100 at 5 to 230 uM measured after 90 mins in absence of rat liver S9 fraction by Ames test; assay type: toxicity; settings: salmonella enterica subsp. enterica serovar typhimurium, s9, 1.5 h, dose 5-230 µM

- fold change (FC) [7]: > 9
- inhibition [8]: Active
- remaining at 24 h, 250 µM [9]: > 95%
Structure (SMILES): CCN(CC)Cc1ccc(Cn2c(=O)c(OCc3ccc(C(=O)NO)cc3)c(-c3cccnc3)c3ccccc32)cc1
- IC50 (HCT-116 [1]): 25.7 µM
- IC50 (HCT-116 [2]): 8.4 µM
- IC50 (U-937 [3]): 45.5 µM
- Activity (HCT-116 [4]): 10%
- Activity (HCT-116 [5]): Active
- Activity (U-937 [6]): Active
- Activity [10]: Non-Toxic
- Activity [11]: Non-Toxic
- Activity [12]: Non-Toxic
- Activity [13]: Non-Toxic
